Inhibition in vivo and ED50 data for 13 compounds are collected here from ChEMBL document CHEMBL1121502, “Antiallergy activity of 10-oxo-10-H-pyridazino[6,1-b]quinazoline-2-carboxylic acids” (1980).

Holding throughout (format): functional
For assay [1], the system named is Rattus norvegicus. Kind of assay: Antiallergic activity is evaluated for its ability to inhibit reaginic passive cutaneous anaphylaxis (PCA) in rats dosed at 5 mg/kg intravenously. To be noted: ip, in the assay text read “intraperitoneally” for “intravenously”. In outline:
(§1)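 Antiserum dilutions were injected intradermally at several back sites. 48 h later, rats were challenged i.v. with 1 mg ovalbumin in 1 mL saline containing 0.25% Evans blue. Diameter was plotted against relative antiserum concentration, and the least-squares line was extrapolated to zero antiserum. Groups of five animals were used.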

For assay [2], the system named is Rattus norvegicus. The assay can be described thus: Antiallergic activity is evaluated for its ability to inhibit reaginic passive cutaneous anaphylaxis (PCA) in rats dosed at 0.5 mg/kg intravenously. To be noted: route intravenous. In outline: as §1
The test system of assay [3] is Rattus norvegicus. Kind of assay: Antiallergic activity is evaluated for its ability to inhibit reaginic passive cutaneous anaphylaxis (PCA) in rats dosed intravenously; Value ranges from 1-2. To be noted: iv. In outline:
as §1

Assay [4] deals with Rattus norvegicus. The assay can be described thus: Antiallergic activity is evaluated for its ability to inhibit reaginic passive cutaneous anaphylaxis (PCA) in rats dosed intravenously. The note with it: iv. In outline: as §1
Assay [5] relates to Rattus norvegicus. The assay can be described thus: Antiallergic activity is evaluated for its ability to inhibit reaginic passive cutaneous anaphylaxis (PCA) in rats dosed perorally. The note with it: po. In outline: as §1
Assay [6] concerns Rattus norvegicus. The assay can be described thus: Antiallergy activity is evaluated for its ability to inhibit passive cutaneous anaphylaxis (PCA) in rats, dosed perorally. The note with it: po. In outline: as §1

One may read the inhibition in vivo as the drop in the measured response relative to a control, in per cent. Low values mean a response near the control, high ones a response far below the control. For the compound `O=C(O)c1ccc2c(=O)n3nc(Cl)ccc3nc2c1`, testing at 5 mg/kg in assay [1] gave an inhibition in vivo of 0%.

In turn, `Cc1ccc2nc3ccc(C(=O)O)nn3c(=O)c2c1` gave an inhibition in vivo at 0.5 mg/kg in assay [2] of 0%.

The compound `Cc1ccc2c(=O)n3nc(C(=O)O)ccc3nc2c1` yielded an inhibition in vivo at 0.5 mg/kg in assay [2] of 32%.

In general, ED50 refers to the dose at which the effect has come halfway, by size or by number of responders. The low end stands for greater potency, the high end for weaker potency. `O=C([O-])c1cc(=O)c2c(OCC(O)COc3cccc4oc(C(=O)[O-])cc(=O)c34)cccc2o1.[Na+].[Na+]` [CROMOLYN SODIUM] yielded an ED50 in assay [3] of 1 mg/kg.

In the case of `O=C(O)c1ccc2nc3ccc(Cl)cc3c(=O)n2n1`, in assay [2], the inhibition in vivo at 0.5 mg/kg turned out to be 91%.

As for `O=C1c2ccccc2S(=O)(=O)c2cc(-c3nn[nH]n3)ccc21` [DOXANTRAZOLE], the results for the ED50 in assay [4] and in assay [5] were 1 mg/kg and 5 mg/kg, respectively.

In the case of `O=C(O)c1ccc2nc3ccccc3c(=O)n2n1`, the inhibition in vivo at 0.5 mg/kg in assay [2] turned out to be 76%.

The compound `COc1ccc2nc3ccc(C(=O)O)nn3c(=O)c2c1` displayed an inhibition in vivo at 0.5 mg/kg in assay [2] of 8%.

For `Cc1ccc2nc3ccc(C(=O)O)cn3c(=O)c2c1`, the values for the ED50 in assay [4] and in assay [6] were 0.05 mg/kg and 0.7 mg/kg, respectively.

Regarding `O=C(O)c1ccc2nc3ccc(Cl)nn3c(=O)c2c1`, 5 mg/kg produced 0% inhibition in vivo in assay [1].

Take `O=C(O)c1ccc2nc3cc4ccccc4cc3c(=O)n2n1`: at 0.5 mg/kg the inhibition in vivo in assay [2] was 36%.

As for `COC(=O)c1ccc2nc3ccc(Cl)nn3c(=O)c2c1`, the inhibition in vivo at 5 mg/kg in assay [1] turned out to be 6%.

In the case of `COC(=O)c1ccc2c(=O)n3nc(Cl)ccc3nc2c1`, the inhibition in vivo at 5 mg/kg in assay [1] was 0%.
